# From article PMC11184607 (ACS Pharmacology & Translational Science, 2024)
# pEC50, pIC50: −log10 of the molar value. Bridge positions count the residues as written; N and C are the ends. Square brackets hold non-standard residues; d marks the D form. Peptide text beside a SMILES is read from it. * marks the point of attachment. NMeTrp(1-(4-Br-benzyl)) = CN[C@@H](Cc1cn(Cc2ccc(Br)cc2)c2ccccc12)C(=O)O; Butanoyl(2R-oxy,4-CN) = N#CCC[C@@H](O)C(=O)O; Abu(4,4,4-F3) = N[C@@H](CC(F)(F)F)C(=O)O; dNMeaIle = CC[C@H](C)[C@@H](NC)C(=O)O; NMe2Val = CC(C)[C@@H](C(=O)*)N(C)C; NMeI = CC[C@H](C)[C@H](NC)C(=O)O; NMeT = CN[C@H](C(=O)O)[C@@H](C)O; NMeL = CN[C@@H](CC(C)C)C(=O)O; Hiv = CC(C)[C@H](O)C(=O)O; NMeS = CN[C@@H](CO)C(=O)O; NMeA = CN[C@@H](C)C(=O)O; dNMeA = CN[C@H](C)C(=O)O
# Assays:
# [1] = system: human cytokines and chemokines in the SF-268 secretome; assay: Secretome profiling of human cytokines/chemokines in SF-268 conditioned medium; type: cell-based; conditions: SF-268, 1 μM, medium collected 24 h after removal, relative to vehicle
# In short: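 SF-268 cells are seeded in 96-well plates; next day they get complete medium with test compound (1 μM) or 0.1% DMSO for 24 h. Medium is then replaced by serum-free medium for a further 24 h. Conditioned medium is concentrated by centrifugation (75 min, 4000g), flash-frozen and run on a 48-plex multiplex laser-bead cytokine/chemokine immunoassay. 43 analytes are quantified (five below detection dropped); data are % of vehicle.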
# [2] = biological target: Gaussia luciferase (GLuc); assay: Gaussia luciferase; type: cell-based, human; conditions: 18 h; for Functional inhibition of GLuc secretion: relative to 1–3 or AprA
# In short: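 U87-MG cells stably express GLuc after lentiviral transduction. Cells are seeded at 3000/well, allowed to adhere overnight, then given test compound or 0.1% DMSO for 18 h. Conditioned medium is read for luminescence with 1.2 μM final coelenterazine (3 s wait, 0.5 s integration). Adherent-cell ATP viability is read at the same time. Data are % of vehicle; IC50 comes from a logistic nonlinear fit; n ≥3 independent experiments.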
# VCAM1 [3] = assay: Immunoblot of VCAM1 transiently expressed in HEK293 cells; type: cell-based, human; conditions: 1 µM, 24 h
# [4] = system: patient-derived GSCs (M120, MGG6, M76, GBM8, and 157); type: cell-based, human; conditions: read-out: EC50 values, five GSC lines (M120, MGG6, M76, GBM8, 157); 72 h
# cancer cell lines = conditions: cited from earlier work
# [5] = system: WT and mutant (R66I) Sec61α HCT116 colon cancer cells; assay: Viability of WT versus Sec61α R66I mutant HCT116 cells; type: cell-based, human; conditions: for Effect of Sec61α R66I mutation on cytotoxic response relative to WT HCT116 cells: 72 h and 6 days (3 + 3 day exposure)
# VCAM1 [6] = assay: Immunoblot of TNFα-stimulated VCAM1 in SF-295 cells; type: cell-based, human; conditions: for Efficacy in suppressing TNFα-stimulated VCAM1 expression: 1 µM, 24 h; for pIC50: read-out: IC50, VCAM1 expression, TNFα 10 ng/mL, 24 h
# In short: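 SF-295 cells (RPMI 1640, 10% FBS) are cotreated 24 h with increasing concentrations of test compound plus TNFα 10 ng/mL. Controls are 0.1% DMSO-treated and untreated cells. VCAM1 and ICAM1 are immunoblotted after SDS-PAGE and PVDF transfer. Signals are normalized to a loading control. Concentration–response is fit to a logistic equation by nonlinear regression.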
# BiP = assay: Immunoblot of BiP expression; type: cell-based, human; conditions: for BiP expression: HUVECs and U87-MG cells, 1 μM, 24 h
# VEGF-A = VEGF-A in cell culture medium by ELISA; type: cell-based, human; conditions: 1 µM, sustained 24 h after removal
# calreticulin (CALR) = assay: Immunoblot of calreticulin expression in U87-MG cells; type: cell-based, human; conditions: 1 μM, 24 h
# In short: (§1)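 U87-MG cells in MEM with 10% FBS are exposed 24 h to test compound (30 nM or 1 μM) or 0.1% DMSO. Protein-matched lysates (BCA) are run on SDS-PAGE, transferred to PVDF and detected with HRP secondary. Signals are normalized to α-tubulin and expressed relative to control. Three independent experiments; one-way ANOVA then t-test.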
# [7] = system: HEK293FRT cells expressing WT or mutant (R66I) Sec61α; assay: Viability of WT versus Sec61α R66I mutant HEK293 cells; type: cell-based, human; conditions: 72 h or 3 + 3 day exposure
# In short: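 HEK293FRT cells carrying Sec61α R66I, with wild-type comparators, are grown in DMEM with 10% FBS, 6 mM L-glutamine and 1 mM pyruvate. They are exposed to increasing test compound concentrations or 0.1% DMSO for 72 h, or 3 + 3 days to avoid nutrient deprivation. ATP viability is read as % of vehicle, n = 3 wells. Logistic nonlinear fit; ≥3 independent experiments.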
# [8] = system: UPR markers (BiP, CHOP, sXBP1, GADD34, IRE1) mRNA; assay: qPCR of ER stress; type: cell-based, human; conditions: 300 nM, 24 h
# In short: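 GSC neurospheres (MGG6, 83, M76, GBM8) are treated 24 h with test compound 80 nM, thapsigargin 300 nM, both together, or 0.1% DMSO. BiP, CHOP, sXBP1, GADD34 and IRE1 mRNA are measured by qPCR normalized to GAPDH and expressed as fold-change versus vehicle.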
# SPs of Sec61 substrates = conditions: read-out: IC50, SPs of other (insensitive) Sec61 substrates; cited from earlier work
# U87-MG GBM cells = assay: Cell viability; type: cell-based, human; conditions: 72 h
# In short: (§2)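 Cells are grown at 37 °C in 5% CO2. U87-MG and U251 are in MEM with 10% FBS, SF-268 in DMEM with 10% FBS, and SF-295 in RPMI 1640 with 10% FBS. HUVECs are pooled donors. Exposure is to the test compound (0.1 nM–1 μM) or 0.1% DMSO for 72 h. Viability is read by ATP luminescence as % of vehicle, n = 3 wells. […] comes from a logistic nonlinear fit over three independent comparisons.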
# SF-295 GBM cells = assay: Cell viability; type: cell-based, human; conditions: 72 h
# In short: as §2
# Hsp90 = assay: Immunoblot of Hsp90 in U87-MG cells; type: cell-based, human; conditions: 1 30 nM, 2 1 μM, 24 h
# In short: as §1
# Hsp70 = assay: Immunoblot of Hsp70 in U87-MG cells; type: cell-based, human; conditions: 1 30 nM, 2 1 μM, 24 h
# In short: as §1
smiles,measurement,setting,value
"CC[C@H](C)[C@H]1C(=O)N[C@@H](C)C(=O)N(C)[C@@H](CC(C)C)C(=O)N[C@@H](Cc2ccc(OC)cc2)C(=O)N(C)[C@@H](C)C(=O)O[C@H](C)[C@H](N(C)C(=O)[C@H](CC(C)C)N(C)C(=O)[C@H](COC)N(C)C(=O)[C@@H](OC(=O)[C@H](C(C)C)N(C)C)C(C)C)C(=O)N(C)[C@@H](COC)C(=O)N1C [compound 3, [L-Hiv^2, L-MeAla^11]-CbA] (NMe2Val-[Hiv][NMeS](Me)[NMeL][NMeT][NMeS](Me)[NMeI]A[NMeL]Y(Me)[NMeA]; ester 4-C)",Number of the 43 secreted proteins whose expression was decreased by <50%,[1],18
same,pIC50,"[2]; read-out: IC50, inhibition of GLuc secretion, U87-MG cells expressing GLuc, conditioned medium",> 7.70
same,Level of VCAM1 transiently expressed in HEK293 cells,VCAM1 [3],statistically significant decreases
same,pEC50,[4],> 5.22
same,Cytotoxic efficacy range,cancer cell lines,micromolar range
same,Cell viability of HCT116 cells at 72 h,"[5]; 72 h, 0.3 nM–3 μM",no change in the cell viability
same,Response of R66I mutant HCT116 cells at the extended end point,[5]; 6 days (3 + 3 day exposure),pattern of resistance
same,Efficacy in suppressing TNFα-stimulated VCAM1 expression,VCAM1 [6],partially effective
same,pIC50,VCAM1 [6],6.21
same,BiP expression,BiP,no statistically significant change
same,Inhibition of VEGF-A at 24 h,VEGF-A,statistically significant inhibition
same,CALR expression,calreticulin (CALR),less sensitive
same,Response of mutant Sec61(R66I) HEK293 cells relative to WT,[7],patterns of resistance
"CC[C@H](C)[C@@H]1C(=O)N[C@@H](C)C(=O)N(C)[C@@H](CC(C)C)C(=O)N[C@@H](Cc2ccc(OC)cc2)C(=O)N(C)[C@@H](C)C(=O)O[C@H](C)[C@H](N(C)C(=O)[C@H](CC(C)C)N(C)C(=O)[C@H](COC)N(C)C(=O)[C@@H](OC(=O)[C@H](C(C)C)N(C)C)C(C)C)C(=O)N(C)[C@@H](COC)C(=O)N1C [compound 5, [L-Hiv^2, D-allo-Ile^7, L-MeAla^11]-CbA] (NMe2Val-[Hiv][NMeS](Me)[NMeL][NMeT][NMeS](Me)[dNMeaIle]A[NMeL]Y(Me)[NMeA]; ester 4-C)",Functional inhibition of GLuc secretion,[2],loss of functional efficacy
"C/C=C(/C)C(=O)O[C@H]1C(C)=C2[C@H]([C@@H]1OC(=O)CCCCCCC)[C@@](C)(OC(C)=O)C[C@H](OC(=O)CCC)[C@@]1(O)[C@H]2OC(=O)[C@@]1(C)O [thapsigargin, reference compound]","BiP, CHOP, sXBP1, GADD34 and IRE1 mRNA expression in GSCs",[8],marked upregulation
"C[C@@]12OC(=O)[C@]1([C@@H](O)[C@@H]1C=CCCC1)NC(=O)[C@@H]2CCCl [marizomib, reference compound]",Effect of Sec61α R66I mutation on cytotoxic response relative to WT HCT116 cells,[5],did not change the cytotoxic efficacy
same,Response of mutant Sec61(R66I) HEK293 cells relative to WT,[7],highly sensitive
"CC(C)C[C@@H]1NC(=O)[C@H](Cc2cn(Cc3ccc(Br)cc3)c3ccccc23)N(C)C(=O)[C@H](CC(F)(F)F)NC(=O)[C@H](CC(C)C)N(C)C(=O)[C@H](CC(F)(F)F)NC(=O)[C@@H](CCC#N)OC(=O)[C@H](C)N(C)C1=O [KZR-8445] (cyclo(L[NMeA][Butanoyl(2R-oxy,4-CN)][Abu(4,4,4-F3)][NMeL][Abu(4,4,4-F3)][NMeTrp(1-(4-Br-benzyl))]))",pIC50,SPs of Sec61 substrates,< 4.60
"CC[C@H](C)[C@H]1C(=O)N[C@@H](C)C(=O)N(C)[C@@H](CC(C)C)C(=O)N[C@@H](Cc2ccc(OC)cc2)C(=O)N(C)[C@H](C)C(=O)O[C@H](C)[C@H](N(C)C(=O)[C@H](CC(C)C)N(C)C(=O)[C@H](COC)N(C)C(=O)[C@@H](OC(=O)[C@H](C(C)C)N(C)C)C(C)C)C(=O)N(C)[C@@H](COC)C(=O)N1C [compound 2, [L-Hiv^2]-CbA] (NMe2Val-[Hiv][NMeS](Me)[NMeL][NMeT][NMeS](Me)[NMeI]A[NMeL]Y(Me)[dNMeA]; ester 4-C)",Number of the 43 secreted proteins whose expression was decreased by <50%,[1],24
same,"Fold less potent than 1, U87-MG cells",U87-MG GBM cells,approximately 13 fold
same,Level of VCAM1 transiently expressed in HEK293 cells,VCAM1 [3],statistically significant decreases
same,pEC50,[4],> 5.52
same,Effect of Sec61α R66I mutation on cytotoxic response relative to WT HCT116 cells,[5],decrease in cytotoxic efficacy
same,"Fold less sensitive than 1, SF-295 cells",SF-295 GBM cells,5 fold
same,Fold greater sensitivity of VCAM1 to 2 than to 3,VCAM1 [6],approximately 7 fold
same,Efficacy in suppressing TNFα-stimulated VCAM1 expression,VCAM1 [6],fully efficacious
same,pIC50,VCAM1 [6],7.06
same,"BiP expression, GSC line 83","BiP; 1 250 nM and 500 nM, 2 3 µM, 72 h",decrease
same,BiP expression,BiP,suppressed
same,Inhibition of VEGF-A at 24 h,VEGF-A,statistically significant inhibition
same,Hsp90 expression,Hsp90,upregulation
same,Hsp70 expression,Hsp70,upregulation
same,Response of mutant Sec61(R66I) HEK293 cells relative to WT,[7],patterns of resistance
"CC[C@H](C)[C@@H]1C(=O)N[C@@H](C)C(=O)N(C)[C@@H](CC(C)C)C(=O)N[C@@H](Cc2ccc(OC)cc2)C(=O)N(C)[C@H](C)C(=O)O[C@H](C)[C@H](N(C)C(=O)[C@H](CC(C)C)N(C)C(=O)[C@H](COC)N(C)C(=O)[C@@H](OC(=O)[C@H](C(C)C)N(C)C)C(C)C)C(=O)N(C)[C@@H](COC)C(=O)N1C [compound 4, [L-Hiv^2, D-allo-Ile^7]-CbA] (NMe2Val-[Hiv][NMeS](Me)[NMeL][NMeT][NMeS](Me)[dNMeaIle]A[NMeL]Y(Me)[dNMeA]; ester 4-C)",Functional inhibition of GLuc secretion,[2],loss of functional efficacy
